# From ChEMBL document CHEMBL3124924, “Bifunctional ethyl 2-amino-4-methylthiazole-5-carboxylate derivatives: synthesis and in vitro biological evaluation as antimicrobial and anticancer agents” (2014)
# System: NCI-H522
# Experiment: Cytotoxicity against human NCI-H522 cells assessed as growth inhibition at 10 uM after 48 hrs by SRB assay
# Assay type: functional
# Conditions: NCI-H522, 48 h, read-out: GI
# Procedure, shortened: (§1)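 NCI-60 one-dose primary screen run by the NCI Drug Evaluation Branch across the full 60-line panel. Single high-dose treatment with 48 h continuous drug exposure. Cell growth estimated by sulforhodamine B protein staining. Results given as percent growth of treated cells and expressed as percentage growth inhibition.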
row,Structure (SMILES),inhibition of growth at 10 µM [%]
1,CCOC(=O)c1sc(NC(=O)NC2CCCCC2)nc1C,< 10

# System: Escherichia coli
# Experiment: Antibacterial activity against Escherichia coli ATCC 25922 assessed as growth inhibition at 1 mg/mL after 24 hrs by agar-cup diffusion method
# Assay type: functional
# Conditions: ATCC 25922, 24 h, read-out: DIZ
# Procedure, shortened: (§2)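 Agar-cup diffusion: 1 mL of 6 h broth culture seeded per 100 mL molten sterile agar at 45 °C and poured into plates. 8 mm cups cut, each filled with 0.1 mL of 1 mg/mL test solution. Incubated 37 °C for 24 h, 48 h for C. albicans. DMSO control per organism. Inhibition zone diameter in mm, mean of three measurements.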
row,Structure (SMILES),zone of inhibition at 1000 µg/mL [mm]
1,CCOC(=O)c1sc(NC(=O)NC2CCCCC2)nc1C,> 13

# System: HT-29
# Experiment: Cytotoxicity against human HT-29 cells assessed as growth inhibition at 10 uM after 48 hrs by SRB assay
# Assay type: functional
# Conditions: HT-29, 48 h, read-out: GI
# Procedure, shortened: as §1
row,Structure (SMILES),inhibition of growth at 10 µM [%]
1,CCOC(=O)c1sc(NC(=O)NC2CCCCC2)nc1C,15.5

# System: Escherichia coli
# Experiment: Antibacterial activity against Escherichia coli ATCC 25922 assessed as growth inhibition after 48 hrs by two-fold serial dilution assay
# Assay type: functional
# Conditions: ATCC 25922, 48 h
# Procedure, shortened: (§3)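 Twofold serial broth dilution run on compounds giving inhibition zones of 13 mm or more. Organisms pre-grown in suitable broth at 37 °C, 24 h for bacteria and 48 h for fungi. Dilution series 200, 100, 50, 25, 12.5, 6.25. Each 5 mL tube inoculated with 0.1 mL and incubated 37 °C for 48 h. Tubes scored for presence or absence of growth.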
row,MIC [µg/mL],Structure (SMILES)
1,50,CCOC(=O)c1sc(NC(=O)NC2CCCCC2)nc1C

# System: SK-MEL-2
# Experiment: Cytotoxicity against human SK-MEL-2 cells assessed as growth inhibition at 10 uM after 48 hrs by SRB assay
# Assay type: functional
# Conditions: SK-MEL-2, 48 h, read-out: GI
# Procedure, shortened: as §1
row,Structure (SMILES),inhibition of growth at 10 µM [%]
1,CCOC(=O)c1sc(NC(=O)NC2CCCCC2)nc1C,64.1

# System: not listed separately
# Experiment: Cytotoxicity against human UO31 cells assessed as growth inhibition at 10 uM after 48 hrs by SRB assay
# Assay type: functional
# Conditions: UO-31, 48 h, read-out: GI
# Procedure, shortened: as §1
row,Structure (SMILES),inhibition of growth at 10 µM [%]
1,CCOC(=O)c1sc(NC(=O)NC2CCCCC2)nc1C,10.6

# System: Bacillus spizizenii
# Experiment: Antibacterial activity against Bacillus subtilis ATCC 6633 assessed as growth inhibition after 48 hrs by two-fold serial dilution assay
# Assay type: functional
# Conditions: ATCC 6633, 48 h
# Procedure, shortened: as §3
row,MIC [µg/mL],Structure (SMILES)
1,100,CCOC(=O)c1sc(NC(=O)NC2CCCCC2)nc1C

# System: RPMI-8226
# Experiment: Cytotoxicity against human RPMI8226 cells assessed as growth inhibition at 10 uM after 48 hrs by SRB assay
# Assay type: functional
# Conditions: RPMI-8226, 48 h, read-out: GI
# Procedure, shortened: as §1
row,Structure (SMILES),inhibition of growth at 10 µM [%]
1,CCOC(=O)c1sc(NC(=O)NC2CCCCC2)nc1C,4.13

# System: Bacillus spizizenii
# Experiment: Antibacterial activity against Bacillus subtilis ATCC 6633 assessed as growth inhibition at 1 mg/mL after 24 hrs by agar-cup diffusion method
# Assay type: functional
# Conditions: ATCC 6633, 24 h, read-out: DIZ
# Procedure, shortened: as §2
row,Structure (SMILES),zone of inhibition at 1000 µg/mL [mm]
1,CCOC(=O)c1sc(NC(=O)NC2CCCCC2)nc1C,> 13

# System: T47D
# Experiment: Cytotoxicity against human T47D cells assessed as growth inhibition at 10 uM after 48 hrs by SRB assay
# Assay type: functional
# Conditions: read-out: GI
# Procedure, shortened: as §1
row,Structure (SMILES),inhibition of growth at 10 µM [%]
1,CCOC(=O)c1sc(NC(=O)NC2CCCCC2)nc1C,4.11

# System: HOP-92
# Experiment: Cytotoxicity against human HOP92 cells assessed as growth inhibition at 10 uM after 48 hrs by SRB assay
# Assay type: functional
# Conditions: HOP-92, 48 h, read-out: GI
# Procedure, shortened: as §1
row,Structure (SMILES),inhibition of growth at 10 µM [%]
1,CCOC(=O)c1sc(NC(=O)NC2CCCCC2)nc1C,53.9

# System: Staphylococcus aureus
# Experiment: Antibacterial activity against Staphylococcus aureus ATCC 6538 assessed as growth inhibition after 48 hrs by two-fold serial dilution assay
# Assay type: functional
# Conditions: ATCC 6538, 48 h
# Procedure, shortened: as §3
row,MIC [µg/mL],Structure (SMILES)
1,50,CCOC(=O)c1sc(NC(=O)NC2CCCCC2)nc1C

# System: MOLT-4
# Experiment: Cytotoxicity against human MOLT4 cells assessed as growth inhibition at 10 uM after 48 hrs by SRB assay
# Assay type: functional
# Conditions: MOLT-4, 48 h, read-out: GI
# Procedure, shortened: as §1
row,Structure (SMILES),inhibition of growth at 10 µM [%]
1,CCOC(=O)c1sc(NC(=O)NC2CCCCC2)nc1C,12.3

# System: Escherichia coli
# Experiment: Bactericidal activity against Escherichia coli ATCC 25922 after 18 hrs
# Assay type: functional
# Conditions: ATCC 25922, 18 h
# Procedure, shortened: (§4)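 Continuation of the broth-dilution MIC test. A loopful from each tube without visible growth spread on a quarter of a Mueller-Hinton agar plate and incubated 18 h. Lowest concentration giving no growth on subculture taken as the MBC.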
row,Structure (SMILES),MBC [µg/mL]
1,CCOC(=O)c1sc(NC(=O)NC2CCCCC2)nc1C,100

# System: Staphylococcus aureus
# Experiment: Bactericidal activity against Staphylococcus aureus ATCC 6538 after 18 hrs
# Assay type: functional
# Conditions: ATCC 6538, 18 h
# Procedure, shortened: as §4
row,Structure (SMILES),MBC [µg/mL]
1,CCOC(=O)c1sc(NC(=O)NC2CCCCC2)nc1C,50

# System: MDA-MB-468
# Experiment: Cytotoxicity against human MDA-MB-468 cells assessed as growth inhibition at 10 uM after 48 hrs by SRB assay
# Assay type: functional
# Conditions: MDA-MB-468, 48 h, read-out: GI
# Procedure, shortened: as §1
row,Structure (SMILES),inhibition of growth at 10 µM [%]
1,CCOC(=O)c1sc(NC(=O)NC2CCCCC2)nc1C,< 10

# System: not listed separately
# Experiment: Cytotoxicity against human NCI-ADR-RES cells assessed as growth inhibition at 10 uM after 48 hrs by SRB assay
# Assay type: functional
# Conditions: read-out: GI
# Procedure, shortened: as §1
row,Structure (SMILES),inhibition of growth at 10 µM [%]
1,CCOC(=O)c1sc(NC(=O)NC2CCCCC2)nc1C,8.96

# System: SF-268
# Experiment: Cytotoxicity against human SF268 cells assessed as growth inhibition at 10 uM after 48 hrs by SRB assay
# Assay type: functional
# Conditions: SF-268, 48 h, read-out: GI
# Procedure, shortened: as §1
row,Structure (SMILES),inhibition of growth at 10 µM [%]
1,CCOC(=O)c1sc(NC(=O)NC2CCCCC2)nc1C,12.6

# System: PC-3
# Experiment: Cytotoxicity against human PC3 cells assessed as growth inhibition at 10 uM after 48 hrs by SRB assay
# Assay type: functional
# Conditions: PC-3, 48 h, read-out: GI
# Procedure, shortened: as §1
row,Structure (SMILES),inhibition of growth at 10 µM [%]
1,CCOC(=O)c1sc(NC(=O)NC2CCCCC2)nc1C,< 10

# System: Staphylococcus aureus
# Experiment: Antibacterial activity against Staphylococcus aureus ATCC 6538 assessed as growth inhibition at 1 mg/mL after 24 hrs by agar-cup diffusion method
# Assay type: functional
# Conditions: ATCC 6538, 24 h, read-out: DIZ
# Procedure, shortened: as §2
row,Structure (SMILES),zone of inhibition at 1000 µg/mL [mm]
1,CCOC(=O)c1sc(NC(=O)NC2CCCCC2)nc1C,> 13

# System: IGROV-1
# Experiment: Cytotoxicity against human IGROV1 cells assessed as growth inhibition at 10 uM after 48 hrs by SRB assay
# Assay type: functional
# Conditions: IGROV-1, 48 h, read-out: GI
# Procedure, shortened: as §1
row,Structure (SMILES),inhibition of growth at 10 µM [%]
1,CCOC(=O)c1sc(NC(=O)NC2CCCCC2)nc1C,43.7

# System: CCRF-CEM
# Experiment: Cytotoxicity against human CCRF-CEM cells assessed as growth inhibition at 10 uM after 48 hrs by SRB assay
# Assay type: functional
# Conditions: read-out: GI
# Procedure, shortened: as §1
row,Structure (SMILES),inhibition of growth at 10 µM [%]
1,CCOC(=O)c1sc(NC(=O)NC2CCCCC2)nc1C,6.76

# System: UACC-62
# Experiment: Cytotoxicity against human UACC62 cells assessed as growth inhibition at 10 uM after 48 hrs by SRB assay
# Assay type: functional
# Conditions: UACC-62, 48 h, read-out: GI
# Procedure, shortened: as §1
row,Structure (SMILES),inhibition of growth at 10 µM [%]
1,CCOC(=O)c1sc(NC(=O)NC2CCCCC2)nc1C,26

# System: SNB-75
# Experiment: Cytotoxicity against human SNB75 cells assessed as growth inhibition at 10 uM after 48 hrs by SRB assay
# Assay type: functional
# Conditions: SNB-75, 48 h, read-out: GI
# Procedure, shortened: as §1
row,Structure (SMILES),inhibition of growth at 10 µM [%]
1,CCOC(=O)c1sc(NC(=O)NC2CCCCC2)nc1C,< 10

# System: HCC 2998
# Experiment: Cytotoxicity against human HCC2998 cells assessed as growth inhibition at 10 uM after 48 hrs by SRB assay
# Assay type: functional
# Conditions: HCC 2998, 48 h, read-out: GI
# Procedure, shortened: as §1
row,Structure (SMILES),inhibition of growth at 10 µM [%]
1,CCOC(=O)c1sc(NC(=O)NC2CCCCC2)nc1C,< 10

# System: Bacillus spizizenii
# Experiment: Bactericidal activity against Bacillus subtilis ATCC 6633 after 18 hrs
# Assay type: functional
# Conditions: ATCC 6633, 18 h
# Procedure, shortened: as §4
row,Structure (SMILES),MBC [µg/mL]
1,CCOC(=O)c1sc(NC(=O)NC2CCCCC2)nc1C,100

# System: NCI-H322M
# Experiment: Cytotoxicity against human NCI-H322M cells assessed as growth inhibition at 10 uM after 48 hrs by SRB assay
# Assay type: functional
# Conditions: read-out: GI
# Procedure, shortened: as §1
row,Structure (SMILES),inhibition of growth at 10 µM [%]
1,CCOC(=O)c1sc(NC(=O)NC2CCCCC2)nc1C,< 10

# System: Pseudomonas aeruginosa
# Experiment: Antibacterial activity against Pseudomonas aeruginosa ATCC 27853 assessed as growth inhibition at 1 mg/mL after 24 hrs by agar-cup diffusion method
# Assay type: functional
# Conditions: ATCC 27853, 24 h, read-out: DIZ
# Procedure, shortened: as §2
row,Structure (SMILES),zone of inhibition at 1000 µg/mL [mm]
1,CCOC(=O)c1sc(NC(=O)NC2CCCCC2)nc1C,> 13

# System: SW-620
# Experiment: Cytotoxicity against human SW620 cells assessed as growth inhibition at 10 uM after 48 hrs by SRB assay
# Assay type: functional
# Conditions: SW-620, 48 h, read-out: GI
# Procedure, shortened: as §1
row,Structure (SMILES),inhibition of growth at 10 µM [%]
1,CCOC(=O)c1sc(NC(=O)NC2CCCCC2)nc1C,7.5

# System: MCF7
# Experiment: Cytotoxicity against human MCF7 cells assessed as growth inhibition at 10 uM after 48 hrs by SRB assay
# Assay type: functional
# Conditions: MCF7, 48 h, read-out: GI
# Procedure, shortened: as §1
row,Structure (SMILES),inhibition of growth at 10 µM [%]
1,CCOC(=O)c1sc(NC(=O)NC2CCCCC2)nc1C,12.7
